In ChEMBL document CHEMBL2406989, “Design, synthesis and preliminary evaluation of a series of histone deacetylase inhibitors carrying a benzodiazepine ring” (Eur J Med Chem, 2013):
Activity calls are given as the source filed them. No cut-off for these calls is given here.

Experiments:
NB-4 [1] = experiment: Induction of apoptosis in human NB4 cells after 48 hrs by Annexin V test; assay type: functional, cell-based; conditions: NB-4, 48 h
[2] = target: T1, Histone deacetylase (Homo sapiens) (UniProt Q13547+O15379+Q9UBN7+Q92769+Q9UQL6+Q8WUI4+Q9BY41+Q96DB2+P56524+Q9UKV0+Q969S8); conditions: HeLa, at 1 µM
Histone deacetylase 1 = Histone deacetylase 1 (Homo sapiens, UniProt Q13547); experiment: Inhibition of full length His-tagged human recombinant HDAC1 expressed in baculovirus system using fluor de Lys as substrate by fluorometric analysis
Histone deacetylase 1, sequence (Q13547 whole entry): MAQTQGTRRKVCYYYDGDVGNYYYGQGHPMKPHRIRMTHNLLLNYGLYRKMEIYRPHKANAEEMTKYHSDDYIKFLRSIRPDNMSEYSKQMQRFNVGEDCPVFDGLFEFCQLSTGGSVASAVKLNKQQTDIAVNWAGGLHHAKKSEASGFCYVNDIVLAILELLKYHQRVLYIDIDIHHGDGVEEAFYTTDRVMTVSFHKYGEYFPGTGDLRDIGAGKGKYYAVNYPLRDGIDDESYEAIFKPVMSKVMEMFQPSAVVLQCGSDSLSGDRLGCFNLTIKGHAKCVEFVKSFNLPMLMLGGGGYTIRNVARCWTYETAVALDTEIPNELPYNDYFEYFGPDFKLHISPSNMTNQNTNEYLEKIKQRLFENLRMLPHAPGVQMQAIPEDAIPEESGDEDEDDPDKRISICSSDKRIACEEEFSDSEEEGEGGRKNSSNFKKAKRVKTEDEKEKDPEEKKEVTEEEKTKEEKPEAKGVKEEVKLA

HCT-116 = experiment: Antiproliferative activity against human HCT116 cells after 72 hrs by CellTiter-Glo assay; assay type: functional, cell-based; conditions: HCT-116, 72 h
A549 = experiment: Antiproliferative activity against human A549 cells after 72 hrs by CellTiter-Glo assay; assay type: functional, cell-based; conditions: A549, 72 h
K562 = experiment: Antiproliferative activity against human K562 cells after 72 hrs by CellTiter-Glo assay; assay type: functional, cell-based; conditions: K562, 72 h
Histone deacetylase = experiment: Inhibition of HDAC in human HeLa cell extract using fluor de Lys as substrate after 15 mins by fluorometric analysis; assay type: protein assay
[3] = target: T2, Protein deacetylase HDAC6 (Homo sapiens, UniProt Q9UBN7); experiment: Inhibition of full length His-tagged human recombinant HDAC6 expressed in baculovirus system using fluor de Lys as substrate by fluorometric analysis
T2 sequence (Q9UBN7 whole entry): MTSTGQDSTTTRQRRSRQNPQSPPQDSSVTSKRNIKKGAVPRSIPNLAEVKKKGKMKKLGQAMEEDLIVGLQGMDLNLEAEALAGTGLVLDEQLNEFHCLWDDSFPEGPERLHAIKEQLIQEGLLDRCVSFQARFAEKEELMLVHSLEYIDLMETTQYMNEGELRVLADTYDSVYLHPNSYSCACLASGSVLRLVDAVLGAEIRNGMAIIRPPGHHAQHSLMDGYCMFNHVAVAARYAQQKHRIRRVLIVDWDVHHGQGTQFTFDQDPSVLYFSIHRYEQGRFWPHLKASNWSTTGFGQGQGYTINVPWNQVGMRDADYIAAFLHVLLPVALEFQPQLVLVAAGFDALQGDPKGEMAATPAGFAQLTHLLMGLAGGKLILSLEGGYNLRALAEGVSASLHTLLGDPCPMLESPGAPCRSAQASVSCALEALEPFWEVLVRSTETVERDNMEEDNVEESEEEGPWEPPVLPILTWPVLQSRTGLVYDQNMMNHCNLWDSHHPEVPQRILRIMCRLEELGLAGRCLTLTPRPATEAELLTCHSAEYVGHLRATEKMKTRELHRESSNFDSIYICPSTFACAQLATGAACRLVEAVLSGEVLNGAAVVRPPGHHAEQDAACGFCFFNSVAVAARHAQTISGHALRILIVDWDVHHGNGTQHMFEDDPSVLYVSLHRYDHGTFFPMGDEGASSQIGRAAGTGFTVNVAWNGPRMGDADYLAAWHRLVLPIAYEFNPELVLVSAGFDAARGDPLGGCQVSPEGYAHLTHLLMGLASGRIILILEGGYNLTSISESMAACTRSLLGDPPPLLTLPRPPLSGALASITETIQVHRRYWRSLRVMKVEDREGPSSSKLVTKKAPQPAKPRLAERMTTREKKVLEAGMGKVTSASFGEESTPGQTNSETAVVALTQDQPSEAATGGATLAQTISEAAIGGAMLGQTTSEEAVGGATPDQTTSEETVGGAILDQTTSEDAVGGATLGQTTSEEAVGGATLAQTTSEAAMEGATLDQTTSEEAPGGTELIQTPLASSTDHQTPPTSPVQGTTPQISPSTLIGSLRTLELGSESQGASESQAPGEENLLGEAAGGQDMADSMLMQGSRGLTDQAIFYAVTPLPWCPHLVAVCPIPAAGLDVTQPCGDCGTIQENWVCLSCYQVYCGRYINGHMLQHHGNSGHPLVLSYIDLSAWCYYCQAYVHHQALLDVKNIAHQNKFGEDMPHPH

NB-4 [4] = experiment: Induction of apoptosis in human NB4 cells assessed apoptotic cells at 0.5 uM using Annexin-V-Fluos and propidium iodide staining by cytofluorimetric analysis (reference value: 7.2 %); assay type: functional
NB-4 [5] = experiment: Cytotoxicity against human NB4 cells assessed as cell viability after 48 hrs by trypan blue exclusion test; assay type: functional, cell-based; conditions: NB-4, 48 h
[6] = target: T1, Histone deacetylase (Homo sapiens); experiment: Inhibition of HDAC in human NB4 cells assessed as histone H3 acetylation after 6 hrs by Western blot/immunostaining analysis; assay type: cell-based; conditions: NB-4
Procedure, shortened: (§1)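 NB4 cells (1×10^5/ml) exposed 6 h to 0, 0.5, 1 or 2 μM drug (DMSO vehicle ≤0.3%). Lysed in 1% Triton X-100/1 mM PMSF/40 mM Tris-HCl pH 8.0/150 mM NaCl and sonicated. Run on 12.5% SDS-PAGE, blotted, probed with rabbit anti-acetyl-H3 or -H4 plus peroxidase secondary, ECL. Densitometry against α-tubulin, treated vs untreated, from one typical experiment.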

NB-4 [7] = experiment: Induction of apoptosis in human NB4 cells assessed fragmentation using Giemsa staining by microscopic analysis; assay type: functional, cell-based
NB-4 [8] = experiment: Induction of apoptosis in human NB4 cells assessed apoptotic cells at 1 uM using Annexin-V-Fluos and propidium iodide staining by cytofluorimetric analysis (reference value: 7.2 %); assay type: functional
[9] = target: T1, Histone deacetylase (Homo sapiens); experiment: Inhibition of HDAC in human NB4 cells assessed as histone H3 acetylation at 0.5 uM by densitometric analysis; assay type: cell-based; conditions: NB-4; procedure, shortened: as §1
NB-4 [10] = experiment: Induction of apoptosis in human NB4 cells assessed apoptotic cells at 2 uM using Annexin-V-Fluos and propidium iodide staining by cytofluorimetric analysis (reference value: 7.2 %); assay type: functional
[11] = target: T1, Histone deacetylase (Homo sapiens); experiment: Inhibition of HDAC in human NB4 cells assessed as histone H4 acetylation at 1 uM by densitometric analysis; assay type: cell-based; conditions: NB-4; procedure, shortened: as §1
NB-4 [12] = experiment: Induction of apoptosis in human NB4 cells assessed increase in cell shrinking using Giemsa staining by microscopic analysis; assay type: functional, cell-based
NB-4 [13] = experiment: Induction of apoptosis in human NB4 cells assessed increase in apoptotic bodies at 1 to 2 uM using Giemsa staining by microscopic analysis; assay type: functional, cell-based
[14] = target: T1, Histone deacetylase (Homo sapiens); experiment: Inhibition of HDAC in human NB4 cells assessed as histone H4 acetylation after 6 hrs by Western blot/immunostaining analysis; assay type: cell-based; conditions: NB-4; procedure, shortened: as §1
[15] = target: T1, Histone deacetylase (Homo sapiens); experiment: Inhibition of HDAC in human NB4 cells assessed as histone H4 acetylation at 0.5 uM by densitometric analysis; assay type: cell-based; conditions: NB-4; procedure, shortened: as §1
[16] = target: T1, Histone deacetylase (Homo sapiens); experiment: Inhibition of HDAC in human NB4 cells assessed as histone H3 acetylation at 1 uM by densitometric analysis; assay type: cell-based; conditions: NB-4; procedure, shortened: as §1

Compound | IC50 (NB-4 [1]) [nM] | inhibition [2] [%] | IC50 (Histone deacetylase 1) [nM] | IC50 (HCT-116) [nM] | IC50 (A549) [nM] | IC50 (K562) [nM] | IC50 (Histone deacetylase) [nM] | IC50 [3] [nM] | further results
CN1C(=O)C(NC(=O)CCCCCCC(=O)NO)N=C(c2ccccc2)c2ccccc21 (racemic) | 1200 |  |  |  |  |  |  |  | 
CN1C(=O)C(NC(=O)CCCCC(=O)NO)N=C(c2ccccc2)c2ccccc21 (racemic) | 1910 | 70 | 420 | 2010 | 5440 | 3280 | 380 | > 100000 | 
CN1C(=O)C(NC(=O)CCCCCCCC(=O)NO)N=C(c2ccccc2)c2ccccc21 (racemic) | 4000 | 57 | 480 | 3930 | 7950 | 4590 | 600 | 9080 | 
CN1C(=O)[C@@H](NC(=O)CCCCCCC(=O)NO)N=C(c2ccccc2)c2ccccc21 | 860 | 88 | 550 | 470 | 1440 | 720 | 120 | 400 | Activity (NB-4 [4]): 8.6%; IC50 (NB-4 [5]): 460 nM; inhibition [6]: Dose-dependent effect; Activity (NB-4 [7]): Dose-dependent effect; Activity (NB-4 [8]): 66.2%; inhibition [9]: 50%; Activity (NB-4 [10]): 83.4%; inhibition [11]: 51%; Activity (NB-4 [12]): Dose-dependent effect; Activity (NB-4 [13]): Active; inhibition [14]: Dose-dependent effect; inhibition [15]: 8%; inhibition [16]: 84%
O=C(CCCCCCC(=O)N1CCN=C(c2ccccc2)c2ccccc21)NO | 3990 | 82 | 250 | 1440 | 2540 | 1670 | 180 | 1120 | 
CN1C(=O)CN=C(c2ccccc2)c2cc(C#C/C=C/C(=O)NO)ccc21 | 2600 | 82 | 440 | 460 | 1300 | 780 | 160 | 7720 | 
CN1C(=O)C(N)N=C(c2ccccc2)c2cc(C#CCCCC(=O)NO)ccc21 (racemic) |  |  | 1090 |  |  |  |  | > 100000 | 
CN1C(=O)CN=C(c2ccccc2)c2cc(C#CCCC(=O)NO)ccc21 | > 5000 | 22 | 2750 | 6540 | 10300 | 8220 |  | > 100000 | 
CN1C(=O)CN=C(c2ccccc2)c2cc(C#CCCCCC(=O)NO)ccc21 | 4090 | 36 | 1900 | 1860 | 2690 | 2670 |  | 5900 | 
C[C@@H]1N=C(c2ccccc2)c2cc(C#CCCCC(=O)NO)ccc2NC1=O | 3040 | 65 | 490 | 970 | 2820 | 1400 | 340 | 460 | 
CN1C(=O)CN=C(c2ccccc2)c2cc(C#CCCCC(=O)NO)ccc21 | 1950 | 39 |  | 2620 | 5950 | 4970 |  |  | 
CN1C(=O)[C@H](NC(=O)CCCCCCC(=O)NO)N=C(c2ccccc2)c2ccccc21 | > 5000 | 73 | 700 | 1070 | 2690 | 1720 | 310 | 6500 | 
CN1C(=O)C(NC(=O)CCCCCC(=O)NO)N=C(c2ccccc2)c2ccccc21 (racemic) | 2560 | 73 | 270 | 1440 | 4420 | 1840 | 320 | 180 | 
